According to PubChem BioAssay AID463079 (The Scripps Research Institute Molecular Screening Center, 2010):
Hit rate of the full screen: of about 330,000 compounds, about 2,000 (0.61%) were called active. This is one part of a sample in which actives are shown more often than they occur. A number with no mark means an inactive call.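 The calls were made as follows: active = inhibition above that plate's mean sample inhibition plus 3 SD (cut at about 26% in these data); inactive = the rest.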

Assay: ATP-evoked calcium signal inhibitors, parental CHO, primary screen, counter-screen for OX1R antagonist project, cell-based, fluorescence, Fluo-8 calcium dye (AID 463079);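 also: 0% = ATP-challenged DMSO wells and 100% = DMSO wells without ATP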
Settings: parental CHO-K1, ATP-induced calcium, Fluo-8 fluorescence; at 5.6 µM; active compounds read high
In short: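 Assay system – parental CHO cells · Reagent – ATP stimulus · Detection – intracellular calcium via Fluo-8 no-wash fluorescent dye · Evaluation – percent inhibition of ATP-evoked calcium rise, normalized to controls · Controls – ATP wells versus no-ATP DMSO wells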
`CN(C)S(=O)(=O)N1CCC(Oc2cccc(C(=O)NCCCC3CCCC3)c2)CC1` showed an inhibition of 23.8%. Compound `COC(=O)c1ccc(C(=O)NC2CC(C)(C)Cc3c2cnn3-c2ccc(F)cc2)nc1` (stereo unspecified) has an inhibition of -9.97%. For `COc1ccc(NS(=O)(=O)c2ccc(NC(=O)c3ccc(N(C)S(C)(=O)=O)cc3)cc2)cc1`, the inhibition was 31.2% (active). In the case of `C=CCSc1nsc(NC(=O)Nc2cccc(C(C)=O)c2)n1`, the inhibition is reported as 46.6% (active). `Cc1cc(C)cc(Oc2nc3c(C)cccn3c(=O)c2/C=C(\C#N)C(=O)NC2CCS(=O)(=O)C2)c1` (stereo unspecified) gave an inhibition of -10.7%. With `CCSc1nsc(NC(=O)Nc2ccccc2OC)n1` the inhibition was -18.1%. Compound `CCCCN1C(=O)C(=O)N(CC(=O)Nc2cccc(C(C)=O)c2)C1=O` has an inhibition of -9.38%. `CC(C)(C)c1ccc(SCCc2ccncc2)cc1` showed an inhibition of 28.1%. With `N#CC1(NC(=O)COC(=O)Cc2n[nH]c(=O)c3ccccc23)CCCCC1` the inhibition was -1.72%. Compound `Cc1cc(C(=O)NC2CCCc3c2cnn3-c2cccc(C)c2C)c(C)o1` (stereo unspecified) has an inhibition of 2.39%. In the case of `O=C(Nc1ccc2ccccc2c1)Nc1ccc2snnc2c1`, the inhibition is reported as 55.2% (active). Work on `COC(=O)c1cc(Oc2ccc(S(=O)(=O)N3CCOCC3)cc2[N+](=O)[O-])cc(C(=O)OC)c1` yielded an inhibition of -3.52%. For `CC(C)CNC(=O)C(=O)Nc1ccc(N(C)C)cc1`, the inhibition was -6.25%. Work on `COc1ccc(N2CCN(C(=O)CCc3nc(-c4ccc(C)cc4)no3)CC2)cc1` yielded an inhibition of -13.6%. Compound `CSC1=NC2(C)CCCCC2C12C=CC(=O)C=C2` (stereo unspecified) has an inhibition of -8.36%. Compound `CCc1ccccc1NC(=O)c1ccc2c(c1)CCN2S(C)(=O)=O` has an inhibition of -12.5%. For `Cc1ccnc(-n2sc3ccccc3c2=O)n1`, the inhibition was 46.3% (active). For `CCc1ccc(CN(C)C(=O)CCc2nnc(-c3ccc(-c4ccccc4)cc3)o2)nc1`, the inhibition was 2.52%. `O=C(c1ccc(Br)o1)N1CCN(CCOc2ccccc2)CC1` gave an inhibition of -7.03%. `Cc1ccc(S(=O)(=O)NC(=O)Nc2nc(-c3ccc(F)c(F)c3)cs2)cc1` gave an inhibition of 13.3%. `Cc1ccc(S(=O)(=O)NCc2csc(C)n2)c(C)c1` gave an inhibition of -13.8%. `CCOC(=O)[C@H]1[C@H]2COc3ccccc3[C@@H]2N2C(=O)CN(Cc3ccccc3)C(=O)[C@@]12C` showed an inhibition of -31.8%. Compound `COCCCN1C(=O)C(=O)/C(=C(/O)c2ccc(S(=O)(=O)N3CCOCC3)cc2)C1c1ccc(F)cc1` (stereo unspecified) has an inhibition of 14.2%. In the case of `Cc1cc(C)c(-c2c(O)c3ccccc3n(C)c2=O)c(C)c1`, the inhibition is reported as -6.96%. `CC(=O)c1c(C)n(-c2ccc(N(C)C)cc2)c2ccc(OCC(N)=O)cc12` gave an inhibition of -2.26%. `CCc1ccc2ncc(C(=O)c3ccccc3)c(N3CCOCC3)c2c1` showed an inhibition of -4.24%. In the case of `CCc1ccccc1NC(=O)c1ccc2snnc2c1`, the inhibition is reported as -1.87%. With `CC1CCN(c2ccc(-c3ccc(NC(=O)c4ccco4)cc3)nn2)CC1` the inhibition was 45% (active). Work on `Cc1ccc(-n2[nH]c(C)c(/C=N/NC(=O)c3cccc([N+](=O)[O-])c3)c2=O)cc1C` yielded an inhibition of -2.1%. Compound `COc1cccc(-c2coc3cc4oc(=O)c(CC(=O)O)c(C)c4cc23)c1` has an inhibition of 1.98%. For `COc1ccc(-n2c(C)cc(C(=O)CSc3nnc(-c4cccs4)o3)c2C)cc1`, the inhibition was 40.8% (active). `CCC1(c2ccccc2)NC(=O)N(CC(=O)Nc2ccccc2C(=O)NC2CCCC2)C1=O` (stereo unspecified) showed an inhibition of -8.29%. For `N#Cc1ccc(C(=O)Nc2nc(-c3cccs3)c(C(=O)C(F)(F)F)s2)cc1`, the inhibition was 25.4% (active). In the case of `COc1ccc(C(=O)NC2CCCc3c2cnn3-c2cccc(C)c2C)c(OC)n1` (stereo unspecified), the inhibition is reported as 40.4% (active). With `CCN(CC)C(=O)c1sc(NC(=O)c2ccco2)c(C#N)c1C` the inhibition was -6.79%. `Cc1cc(C)n(CCC(=O)N2CCN(S(=O)(=O)c3ccc(C)c(C)c3)CC2)n1` gave an inhibition of -19%. With `CCn1nccc1C(=O)Nc1ccc(S(=O)(=O)NC23CC4CC(CC(C4)C2)C3)cc1` the inhibition was 61% (active). Compound `CC(C)(C)c1ccc(/C=C/C(=O)Nc2ncccn2)cc1` has an inhibition of -20.1%. Compound `CCOc1ccccc1OCC(=O)Nc1ccccc1C(=O)NC1CC1` has an inhibition of 14.9%. `CC1C/C(=N/NC(=O)c2cccs2)CC(C)(C)C1` (stereo unspecified) gave an inhibition of 5.84%. `CCOc1cc(N2CCOCC2)c(OCC)cc1NC(=O)C1=NN(c2cccc(C)c2)C(=O)CC1` showed an inhibition of -30.7%. With `COc1ccc(-c2csc(NC(=O)COC(=O)Cc3ccc(Cl)cc3Cl)n2)cc1` the inhibition was -7.84%. With `Cc1ccccc1OCC(=O)Nc1ccc(N2CCN(C(=O)C(C)C)CC2)c(Cl)c1` the inhibition was 29.7% (active). In the case of `CC1(C)Cc2c(cnn2-c2cccc(F)c2)C(NC(=O)c2cc[n+]([O-])cc2)C1` (stereo unspecified), the inhibition is reported as -5.88%. Work on `O=C(NC(=S)NC1CCSC1=O)c1ccccc1F` (stereo unspecified) yielded an inhibition of -7.55%. With `CCN(CC)c1ccc(/C=N/NC(=O)c2cnccn2)c(O)c1` the inhibition was 43.5% (active). `CCOC(=O)C1=C(C)N(C[C@@H]2CC[C@@H](Cc3ccc(-c4ccccc4)cc3)O2)C(=O)NC1c1ccc([N+](=O)[O-])cc1` (stereo partly specified) showed an inhibition of -13.7%. `O=C(NC(Cc1ccccc1)C(=O)N1CCCC(C(F)(F)F)C1)c1ccccc1` (stereo unspecified) gave an inhibition of -16.7%. With `Cc1cc(C)c(C)c(S(=O)(=O)Nc2cccnc2)c1C` the inhibition was -11.2%. For `S=C(NCC1COc2ccccc2O1)Nc1ccc(Br)cc1` (stereo unspecified), the inhibition was 1.75%. Compound `CN(C)C(=O)CCc1ccc2c3c([nH]c2c1)[C@]1(CCc2ccccc2)[C@@H](C(=O)N2CCCCC2)C[C@H](CC(=O)NCCC2=CCCCC2)C(=O)N1CC3` has an inhibition of -31.7%. With `CN(C)c1ccc(C(CC(=O)O)C(=O)O)cc1` (stereo unspecified) the inhibition was 26.3% (active). Work on `CC(=O)Nc1ccccc1Sc1ccc2c3c(cccc13)C(=O)N(c1ccc(C)cc1)C2=O` yielded an inhibition of -4.4%. With `CCOC(=O)Cn1c(=O)oc2cc(S(=O)(=O)N(C)Cc3ccco3)ccc21` the inhibition was 4.07%. In the case of `COc1ccc(CNc2ncnc3ccccc23)cc1`, the inhibition is reported as 30% (active). Work on `COc1cc(/C(=C/c2ccccc2)c2ccccc2)c2c(c1)oc1ccccc12` yielded an inhibition of -12.8%. `Cc1nnc(SCC(=O)N2c3ccccc3C(C)(c3ccc(Cl)cc3)CC2(C)C)s1` (stereo unspecified) showed an inhibition of -18.2%. `Cc1cccc(-c2nc3c(c(SCC(=O)N4CCOCC4)n2)CCCC3)c1` gave an inhibition of -8.39%. For `CC(=O)N1CCCc2cc(S(=O)(=O)N3CCCC(C(=O)NCc4ccc(Cl)cc4)C3)ccc21` (stereo unspecified), the inhibition was -11.9%. `CCN(Cc1ccncc1)C(=O)c1cccc(S(=O)(=O)N2CCOCC2)c1` showed an inhibition of -16.1%. For `CCCC(C(=O)n1nc(C)cc1C)C(NS(=O)(=O)c1ccc(C)cc1)c1ccccc1` (stereo unspecified), the inhibition was 40.6% (active). Work on `CCCOC(=O)c1[nH]c2c(c1C)C(=O)CC(c1cccs1)C2` (stereo unspecified) yielded an inhibition of -21.6%. For `C=CCSc1nnc(NC(=O)c2ccc(NC(C)=O)cc2)s1`, the inhibition was -14.6%. Compound `CC[C@]12c3[nH]c4cc(CCC(=O)N(C)C)ccc4c3CCN1C(=O)[C@@H](CC(=O)NCCCN(C)C)C[C@@H]2C(=O)N1CCN(C(=O)c2ccco2)CC1` has an inhibition of -12.2%. Compound `COC(=O)Cn1c(=NC(=O)c2cc(OC)c(OC)c(OC)c2)sc2cc(OC)ccc21` has an inhibition of -4.35%. In the case of `CCC(=O)Nc1ccc(C(=O)CSc2nnc(CNc3ccc(Cl)cc3)o2)cc1OC`, the inhibition is reported as 39.8% (active). `CCCCSc1nnc2c(n1)OC=Nc1ccccc1-2` showed an inhibition of -1.35%. Work on `COc1ccc(S(=O)(=O)N(C)CC(=O)N2CCCC2)cc1` yielded an inhibition of 0.64%. In the case of `Cc1nc2ccccc2c(=O)n1NC(=O)c1ccccc1`, the inhibition is reported as -3.13%. With `CC(=O)Oc1ccccc1C(=O)Nc1ncc([N+](=O)[O-])s1` the inhibition was 39% (active). `Cc1n[nH]c(C)c1S(=O)(=O)N1CCCC(C(=O)NCC2COc3ccccc3O2)C1` (stereo unspecified) gave an inhibition of -6.84%. Compound `CC1CC(C)CN(C(=O)COC(=O)c2ccc3ncsc3c2)C1` (stereo unspecified) has an inhibition of -8.36%. In the case of `CCOC(=O)c1c(C)[nH]c(C(=O)COc2ccc3c(c2)OCO3)c1C`, the inhibition is reported as 39.2% (active). Compound `CC(=O)c1c(C)[nH]c(C(=O)COC(=O)c2cccs2)c1C` has an inhibition of -6.37%. Work on `COc1ccc(-c2csc(NC(=O)COC(=O)c3ccc(Br)o3)n2)cc1` yielded an inhibition of -1.84%. For `COc1cc2c(cc1OC)C(C(=O)NCc1ccco1)C1c3ccccc3CCN1C2=O` (stereo unspecified), the inhibition was -23.7%. In the case of `COCCN(C(=O)CCC(=O)Nc1nccs1)C(C(=O)NCCC(C)C)c1ccc(F)cc1` (stereo unspecified), the inhibition is reported as -13%. Work on `CCCc1nnc(SCC(=O)Nc2ccc(C(=O)OCC)cc2)o1` yielded an inhibition of -6.7%. Work on `OCCN(Cc1ccccc1)Cc1ccc(Cl)cc1` yielded an inhibition of -28.2%. `C/C(=N/OC(=O)c1cccc(C(F)(F)F)c1)c1cnccn1` showed an inhibition of -5.36%. Compound `O=C(Cc1c(F)cccc1Cl)Nc1ncc([N+](=O)[O-])s1` has an inhibition of 3.65%. With `O=C(NNC(=O)c1cnccc1C(F)(F)F)c1ccc(Cl)cc1` the inhibition was -3%. `CC[C@]12c3[nH]c4ccc(OC)cc4c3CCN1C(=O)C(CC(=O)NCc1ccco1)C[C@@H]2C(=O)N1CCN(C(=O)C2CC2)CC1` (stereo partly specified) gave an inhibition of -3.18%. `Cc1cccc(NC(=O)c2cccnc2Cl)n1` showed an inhibition of 1.32%. For `CCOC(=O)C(Sc1ncc(C#N)c(N)n1)C(C)C` (stereo unspecified), the inhibition was -2.34%. `COC(=O)Cn1cc(/C=C/[N+](=O)[O-])c2ccccc21` gave an inhibition of -9.14%. With `O=C(C1CC(=O)N(c2ccc(F)cc2)C1)N1CCN(c2ccccc2)CC1` (stereo unspecified) the inhibition was -3.64%. For `CC1=C/C(=N\OS(=O)(=O)c2ccccc2)C=CC1=O`, the inhibition was 46% (active). `CCCCn1c(N)c(N(CCOC)C(=O)c2cccc(OCc3ccccc3)c2)c(=O)[nH]c1=O` gave an inhibition of -12.8%. Work on `COc1ccc(C(=O)COC(=O)c2c(C)noc2C)cc1Cl` yielded an inhibition of -10.6%. For `Cc1ccc(NC(=O)CN(C)CC(=O)Nc2cccc(F)c2)cc1[N+](=O)[O-]`, the inhibition was 68.4% (active).
